Common to all, as to format: functional
Test [1] deals with Enterococcus faecium. Put plainly: Antibacterial activity against quinupristin-dalfopristin resistant and ermB and vanA gene expressing Enterococcus faecium isolate C19 containing streptogramin A resistance genes vatG and vgaD isolated from poultry stool samples.
For test [2], the system named is Enterococcus faecium. Kind of test: Antibacterial activity against quinupristin-dalfopristin resistant and ermB gene expressing Enterococcus faecium isolate KS46 containing streptogramin A resistance genes vatG and vgaD isolated from healthy human stool samples.
The subject of test [3] is Enterococcus faecium. Kind of test: Antibacterial activity against quinupristin-dalfopristin resistant and ermB gene expressing Enterococcus faecium isolate AS115 containing streptogramin A resistance genes vatG and vgaD isolated from poultry stool samples. Summed up:
(§1)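 Isolates were recovered from fecal samples (human, poultry, swine; 2000/2003) or retail meat (2003). Samples were enriched in Enterococcosel broth for 48 h at 37°C, then streaked on Enterococcosel agar containing Q-D at 2 μg/ml to select resistant E. faecium. vatG and vgaD were detected by PCR with gene-specific primers: 30 cycles, annealing at 55°C.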

Test [4] has as its system Enterococcus faecium. Kind of test: Antibacterial activity against quinupristin-dalfopristin resistant and ermB gene expressing Enterococcus faecium isolate CS106 containing streptogramin A resistance genes vatG and vgaD isolated from poultry stool samples.
The subject of test [5] is Enterococcus faecium. Put plainly: Antibacterial activity against quinupristin-dalfopristin resistant and ermB gene expressing Enterococcus faecium isolate CS103 containing streptogramin A resistance genes vatG and vgaD isolated from poultry stool samples.
Test [6] deals with Enterococcus faecium. Put plainly: Antibacterial activity against quinupristin-dalfopristin resistant and vanA gene expressing Enterococcus faecium isolate GAV12 containing streptogramin A resistance genes vatG and vgaD isolated from chicken meat samples. Summed up:
as §1

The subject of test [7] is Enterococcus faecium. Kind of test: Antibacterial activity against quinupristin-dalfopristin resistant and ermB gene expressing Enterococcus faecium isolate CS121 containing streptogramin A resistance genes vatG and vgaD isolated from poultry stool samples.
Test [8] concerns Enterococcus faecium. Kind of test: Antibacterial activity against quinupristin-dalfopristin resistant and vanA gene expressing Enterococcus faecium isolate GAV04 containing streptogramin A resistance genes vatG and vgaD isolated from chicken meat samples.
For test [9], the system named is Enterococcus faecium. Kind of test: Antibacterial activity against quinupristin-dalfopristin resistant and ermB and vanA gene expressing Enterococcus faecium isolate A15 containing streptogramin A resistance genes vatG and vgaD isolated from poultry stool samples. In a few lines: as §1
Test [10] has as its system Enterococcus faecium. Kind of test: Antibacterial activity against quinupristin-dalfopristin resistant and ermB gene expressing Enterococcus faecium isolate JS79 containing streptogramin A resistance genes vatG and vgaD isolated from healthy human stool samples.
In test [11] the test system is Enterococcus faecium. Put plainly: Antibacterial activity against quinupristin-dalfopristin resistant Enterococcus faecium isolate ES022 containing streptogramin A resistance genes vatG and vgaD isolated from swine stool samples.
Test [12] concerns Enterococcus faecium. Kind of test: Antibacterial activity against quinupristin-dalfopristin abd erythromycin sensitive aEnterococcus faecium U201 transconjugants receiving ermB genes and vatG gene from quinupristin-dalfopristin resistant Enterococcus faecium isolate. In a few lines:
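Transconjugants came from broth mating: donor and recipient overnight M17 cultures were mixed 1:1 into fresh M17 broth for 6 h at 37°C. Selection was on BHI agar with erythromycin (100 μg/ml) and ampicillin (100 μg/ml) for 24 h at 37°C. The erythromycin and Q-D MICs were compared with the donor's.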

The test system of test [13] is Enterococcus faecium. Kind of test: Antibacterial activity against quinupristin-dalfopristin resistant and ermB gene expressing Enterococcus faecium isolate CS098 containing streptogramin A resistance genes vatG and vgaD isolated from poultry stool samples.

Values after ≈ are worked out from the molar mass of the structure shown. A value given as a limit tells only on which side of the number the result lay.

What is called MIC is the smallest concentration in the dilution series that meets the test's criterion for growth inhibition. A low value points to inhibition by little substance. Regarding `CC[C@H]1OC(=O)[C@H](C)[C@@H](O[C@H]2C[C@@](C)(OC)[C@@H](O)[C@H](C)O2)[C@H](C)[C@@H](O[C@@H]2O[C@H](C)C[C@H](N(C)C)[C@H]2O)[C@](C)(O)C[C@@H](C)C(=O)[C@H](C)[C@@H](O)[C@]1(C)O` [ERYTHROMYCIN], the MIC is 256 µg/mL (≈ 349 µM) in the test on Enterococcus faecium [1]; 256 µg/mL (≈ 349 µM) in the test on Enterococcus faecium [2]; 256 µg/mL (≈ 349 µM) with Enterococcus faecium [3]; 256 µg/mL (≈ 349 µM) with Enterococcus faecium [4]; 256 µg/mL (≈ 349 µM) against Enterococcus faecium [5]; under 1 µg/mL against Enterococcus faecium [6]. Moreover, the MIC in the test on Enterococcus faecium [7] is 256 µg/mL (≈ 349 µM); against Enterococcus faecium [8] it was under 1 µg/mL; with Enterococcus faecium [9] it was 256 µg/mL (≈ 349 µM); with Enterococcus faecium [10], 256 µg/mL (≈ 349 µM); against Enterococcus faecium [11] it was 0.1 µg/mL (≈ 0.136 µM); with Enterococcus faecium [12] it was 256 µg/mL (≈ 349 µM). In the test on Enterococcus faecium [13], it took 256 µg/mL (≈ 349 µM) to inhibit growth (MIC).
Consider `CN[C@H](CC(C)C)C(=O)N[C@H]1C(=O)N[C@@H](CC(N)=O)C(=O)N[C@H]2C(=O)N[C@H]3C(=O)N[C@H](C(=O)N[C@H](C(=O)O)c4cc(O)cc(O)c4-c4cc3ccc4O)[C@H](O)c3ccc(c(Cl)c3)Oc3cc2cc(c3O[C@@H]2O[C@H](CO)[C@@H](O)[C@H](O)[C@H]2O[C@H]2C[C@](C)(N)[C@H](O)[C@H](C)O2)Oc2ccc(cc2Cl)[C@H]1O` [VANCOMYCIN], for which the MIC in the test on Enterococcus faecium [1] is 256 µg/mL (≈ 177 µM); with Enterococcus faecium [2], under 1 µg/mL; in the test on Enterococcus faecium [3], under 1 µg/mL; against Enterococcus faecium [4], under 1 µg/mL; against Enterococcus faecium [5], under 1 µg/mL; against Enterococcus faecium [6], 256 µg/mL (≈ 177 µM). The MIC was under 1 µg/mL with Enterococcus faecium [7]; 256 µg/mL (≈ 177 µM) in the test with Enterococcus faecium [8]; 256 µg/mL (≈ 177 µM) against Enterococcus faecium [9]; under 1 µg/mL in the test with Enterococcus faecium [10]; under 1 µg/mL in the test on Enterococcus faecium [11]; under 1 µg/mL against Enterococcus faecium [13].

Values taken from ChEMBL document CHEMBL1687788, “Characterization of two newly identified genes, vgaD and vatH, [corrected] conferring resistance to streptogramin A in Enterococcus faecium” (2010).
